We go through 96 molecules from ChEMBL document CHEMBL4513216, “Probing the Open Global Health Chemical Diversity Library for Multistage-Active Starting Points for Next-Generation Antimalarials” (ACS Infect Dis, 2020).

The nature of the data set: Toxicity liver stage against HepG2, at 10uM. Set-up: test concentration 10 uM, cell line HepG2-A16-CD81EGFP. It is filed as cell-based. The following applies: human, HepG2-A16-CD81EGFP cells; read-out: INHIBITION
The method, boiled down: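 Uninfected HepG2-A16-CD81EGFP cells, 3 × 10^3 per well, 1536-well, plated on prespotted compound at 10 μM final, parasite-free screening media added to match infected plates; puromycin 10 μM positive, DMSO 0.5% negative; run in parallel with 48 h PbLuc assay at 37 °C, 5% CO2; viability by CellTiter-Glo luminescence, normalized to controls.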
`COCC(=O)N[C@H](C)c1c(-c2ccc(Cl)cc2)noc1C(=O)O`: the cytotoxicity at 10 µM turned out to be 1.05%.

Regarding `CC1=C[C@@H](CC#N)[C@H](C(C)C)C[C@H]1CC(=O)N1CCN(CCO)CC1`, the cytotoxicity at 10 µM is 4.62%.

Regarding `O=C(CCc1nc2cccnc2[nH]1)NCc1ccncc1`, the cytotoxicity at 10 µM came out at 3.72%.

Turning to `CCc1c(C)nc2n(c1=O)CC(C(=O)Nc1ncccc1C)CS2` (stereo unspecified), the cytotoxicity at 10 µM came to 7.14%.

Turning to `O=S(=O)(NCCn1ccc(-c2ccccn2)n1)C1CC1`, the cytotoxicity at 10 µM is -1.04%.

On to `CC(=O)N1CCCC2(CCN(C(=O)c3nccnc3N)CC2)C1`, for which the cytotoxicity at 10 µM is 3.47%.

`C[C@H]1C[C@H]2CN(S(=O)(=O)c3ccc(F)cc3)CC[C@@H]2O1`: the cytotoxicity at 10 µM turned out to be 2.97%.

Consider `CCCNC(=O)c1nc2c(o1)CN(c1ncccn1)C2`, for which the cytotoxicity at 10 µM was found to be 1.95%.

For `O=C(NC[C@H]1OC[C@@H]2CCN(c3ccccn3)C[C@@H]21)c1ccco1`, the cytotoxicity at 10 µM was 1.32%.

Turning to `Cc1nocc1C(=O)N1CCc2c(CN(C)C)nn(C)c2C1`, the cytotoxicity at 10 µM is -0.567%.

For `CC(C)CNC(=O)c1nc2c(s1)CCN(C(=O)c1ccc(Cl)cc1)CC2`, the cytotoxicity at 10 µM turned out to be 7.4%.

Consider `C[C@H]1C[C@@H]2CCN(C(=O)c3ccccn3)C[C@H]2O1`, for which the cytotoxicity at 10 µM was 4.17%.

As for `C[C@@H]1C[C@H]2CN(C(=O)c3ccncn3)C[C@H]2O1`, the cytotoxicity at 10 µM was 0.748%.

On to `CC(C)CC(=O)N1CC[C@H]2C[C@H](c3nccs3)O[C@@H]2C1`, for which the cytotoxicity at 10 µM was -0.966%.

With `O=C(c1cc(-n2cnnn2)ccc1Cl)N1CCCCCC1`, the cytotoxicity at 10 µM was 5.56%.

Consider `O=C(Cn1ccc2c(Cl)cccc21)N1CCCC1`, for which the cytotoxicity at 10 µM amounted to 0.583%.

As to `CC(C)CN1CCCC2(CCN(C(=O)c3cnccn3)C2)C1` (stereo unspecified), the cytotoxicity at 10 µM is 2.39%.

Turning to `CCN(CC)CCNC(=O)c1ccn(COc2cc(C)cc(C)c2)n1`, the cytotoxicity at 10 µM was determined as 4.36%.

In the case of `CC(=O)N1CCC(c2c(CN(C)C)cnc3cc(C)nn23)CC1`, the cytotoxicity at 10 µM stood at 2.54%.

As to `Cc1noc(C)c1CC(=O)N1CCCC(Cc2ccccn2)C1` (stereo unspecified), the cytotoxicity at 10 µM was 4.75%.

As for `CC(C)CC(=O)N1CCCC1c1cc(CO)[nH]n1` (stereo unspecified), the cytotoxicity at 10 µM is 3.05%.

On to `CC(=O)N1CCc2nc(C3CCN(c4ncccn4)C3)ncc2C1` (stereo unspecified), for which the cytotoxicity at 10 µM is -30%.

As to `CCc1cc(C(=O)N2CCC(O)(Cn3ccc4ccncc43)CC2)no1`, the cytotoxicity at 10 µM is -18.7%.

With `COCCC(=O)N1CCC(c2nc(O)cc(-c3ccncc3)n2)C1` (stereo unspecified), the cytotoxicity at 10 µM is -25%.

As for `CN(C)CC(=O)N1CC(c2nn(C)c3nccnc23)C1`, the cytotoxicity at 10 µM was -6.26%.

`O=C(c1ccccc1)N1CC2(CCNC2)OCc2ccccc21` (stereo unspecified): the cytotoxicity at 10 µM came out at 13%.

On to `NC(=O)CS(=O)(=O)Cc1csc(-c2ccc(F)cc2)n1`, for which the cytotoxicity at 10 µM is -4.95%.

Regarding `CN(CC(N)=O)Cc1csc(-c2ccc(F)cc2)n1`, the cytotoxicity at 10 µM amounted to 2.5%.

As to `COc1cccc(CNCCc2cccc(C(N)=O)c2)c1`, the cytotoxicity at 10 µM was 9.83%.

On to `CCOc1ccc(NC(=O)c2cc(C)c(C)o2)cc1CO`, for which the cytotoxicity at 10 µM amounted to 3.78%.

With `COCCN(CCOC)C(=O)c1ccoc1C`, the cytotoxicity at 10 µM is 6.72%.

As to `CCC(C#N)NC(=O)CCNC(=O)C(C)(C)C` (stereo unspecified), the cytotoxicity at 10 µM was -1.55%.

For `CC(C)N(CC(=O)Nc1cccc(C(=O)N(C)C)c1)C1CC1`, the cytotoxicity at 10 µM is -4.81%.

As to `COc1cccc(COCC(=O)NC(C(N)=O)c2ccccc2F)c1` (stereo unspecified), the cytotoxicity at 10 µM was -4.55%.

As for `COC(=O)CCNC(=O)c1nnn(-c2ccccc2)c1C(F)(F)F`, the cytotoxicity at 10 µM is -4.27%.

Regarding `CCNc1cc2c(nn1)CCN(C(=O)C1COc3ccccc3C1)C2` (stereo unspecified), the cytotoxicity at 10 µM was -4.83%.

On to `COCc1ccc(C(=O)N2CCN(CCS(C)(=O)=O)CC2)cc1`, for which the cytotoxicity at 10 µM was -1.33%.

Regarding `O=C(Nc1cccc(F)c1)N1CCN(Cc2noc(C3CC3)n2)CC1`, the cytotoxicity at 10 µM turned out to be 3.8%.

Consider `CC(=O)N(C)CC(=O)NC1(c2ccc(F)cc2)CCCC1`, for which the cytotoxicity at 10 µM worked out at 0.747%.

Turning to `CN(CC(O)COc1ccc(C(F)(F)F)cc1)C(=O)Nc1nncs1` (stereo unspecified), the cytotoxicity at 10 µM was -11.1%.

As to `c1ccc2c(c1)OCCCC2NCc1nnc2n1CCCCC2` (stereo unspecified), the cytotoxicity at 10 µM is -0.044%.

On to `COCC(NC(=O)c1cc(C)n(C)n1)c1cccc(C(F)(F)F)c1` (stereo unspecified), for which the cytotoxicity at 10 µM was determined as 9.43%.

Take `CC(C)CCn1ccc(NC(=O)N2CCCC2CN2CCOCC2)n1` (stereo unspecified): the cytotoxicity at 10 µM was -2.16%.

For the molecule `COc1ccc(C2CCCCCN2S(N)(=O)=O)cc1` (stereo unspecified), the cytotoxicity at 10 µM came out at 8.87%.

Regarding `COc1ccccc1N1CCCC(Nc2nccnc2C#N)C1` (stereo unspecified), the cytotoxicity at 10 µM is 18.3%.

For `CCC(CNC(=O)c1nc(=O)[nH][nH]1)Oc1ccccc1C(F)(F)F` (stereo unspecified), the cytotoxicity at 10 µM came to 1.45%.

On to `O=c1oc(-c2ccc(F)cc2)nn1CCc1ccccn1`, for which the cytotoxicity at 10 µM is -5.65%.

On to `O=C(c1ccccn1)N(CCO)Cc1cc(Br)ccc1F`, for which the cytotoxicity at 10 µM worked out at 9.91%.

Regarding `COC(=O)c1ccc(Cl)c(CN(C)Cc2ncnn2C)c1`, the cytotoxicity at 10 µM is -7.81%.

Consider `c1cnn(CCNCc2cnc(N3CCCC3)nc2)c1`, for which the cytotoxicity at 10 µM was -9.46%.

For `Cc1ccc(NC(=O)NCCc2ccncc2C)c(N(C)C)n1`, the cytotoxicity at 10 µM was 12.9%.

On to `Cc1ccc(NS(=O)(=O)c2cc(C(=O)O)oc2C)c(Br)c1`, for which the cytotoxicity at 10 µM came to 1.83%.

Regarding `CN(C)C(=O)c1cc(NC(=O)N2CCCC(C(F)(F)F)C2)ccn1` (stereo unspecified), the cytotoxicity at 10 µM was -3.58%.

Regarding `Cn1cc(CNCCn2cccn2)c(-c2cccnc2)n1`, the cytotoxicity at 10 µM is -2.34%.

Take `Cc1cc(CN2C[C@@H]3COC[C@]3(CNC(=O)c3ccno3)C2)no1`: the cytotoxicity at 10 µM amounted to 1.18%.

For the molecule `O=C(NCCNc1cccnc1)C(c1cccnc1)N1CCCC1` (stereo unspecified), the cytotoxicity at 10 µM was determined as 4.11%.

`O=C1CCC2(CCCN(C(=O)C3CCCC3)C2)CN1CCc1c[nH]cn1` (stereo unspecified): the cytotoxicity at 10 µM is -0.699%.

As for `Cc1cnc(N(C)CCCc2cnn(C)c2)nc1N(C)C`, the cytotoxicity at 10 µM worked out at 2.03%.

With `CC1(C)Cc2nc(C(C)(C)C)ncc2C(NC(=O)Cc2nnn[nH]2)C1` (stereo unspecified), the cytotoxicity at 10 µM was -3.67%.

For `CCN(Cc1ccc(-c2ccccn2)cc1)C1CCS(=O)(=O)C1` (stereo unspecified), the cytotoxicity at 10 µM was -9.25%.

Consider `Cc1ccc(CN2CCN(Cc3cc(C)n[nH]3)CC2CCO)cc1` (stereo unspecified), for which the cytotoxicity at 10 µM came to 1.13%.

Take `COc1ccc(Cl)cc1C(=O)N1C[C@H](C(C)C)[C@@H](N)C1`: the cytotoxicity at 10 µM was found to be 1.17%.

Regarding `CCNc1ncc(C2CC(=O)Nc3c2cnn3Cc2ccncc2)cn1` (stereo unspecified), the cytotoxicity at 10 µM was -6.87%.

Take `CN1CCC(N(C)CCC(=O)N2CCN(Cc3cccc(F)c3)CC2)C1` (stereo unspecified): the cytotoxicity at 10 µM was -3.41%.

For the molecule `COCCn1ccnc1C1CCCN(c2ncnc3c(C)csc23)C1` (stereo unspecified), the cytotoxicity at 10 µM was 2.57%.

Consider `COc1ccc(C(C(=O)O)N2CCC(Cn3cccn3)CC2)cc1F` (stereo unspecified), for which the cytotoxicity at 10 µM is 1.81%.

In the case of `COCCNc1nc2c(c(NCc3cnc(C)c(C)c3)n1)CCNCC2`, the cytotoxicity at 10 µM was -1.22%.

Turning to `CC(O)CCn1ccc2[nH]c(=O)c(C#N)cc2c1=O` (stereo unspecified), the cytotoxicity at 10 µM is 5.66%.

For the molecule `OCc1ccc(CN2CCC(n3cc(-c4ccc(F)cc4)nn3)CC2)o1`, the cytotoxicity at 10 µM was 5.54%.

For `CSc1ccc(CN(CCO)C(=O)CCc2cccc(F)c2)cc1`, the cytotoxicity at 10 µM stood at 2.93%.

Turning to `O=C(c1cnc(C2CC2)nc1O)N1CCN(Cc2ccccc2F)CC1`, the cytotoxicity at 10 µM was -1.83%.

For `CC1(C)CN(c2cc(C3CC3)ncn2)C[C@]1(C)O`, the cytotoxicity at 10 µM was determined as 1.4%.

Regarding `CC(C)n1ccc(CN2CCN(c3cc(NC4CC4)nc(N)n3)CC2)c1`, the cytotoxicity at 10 µM is -1.45%.

Turning to `CCC(=O)NCc1ccc(N2CCCCC2)cc1`, the cytotoxicity at 10 µM was -6.89%.

Regarding `COCCN(Cc1ccc(OC)nc1)Cc1cccs1`, the cytotoxicity at 10 µM was -7.28%.

With `Cn1nccc1C(=O)N1CCOC(Cc2cccc(C(F)(F)F)c2)C1` (stereo unspecified), the cytotoxicity at 10 µM was found to be 5.52%.

As for `Cc1cnn(CCNCC(=O)NCCOc2ccc(Cl)cc2)c1`, the cytotoxicity at 10 µM is -11.8%.

Take `Cc1cc(C(=O)N2CCOC(c3nc(C(C)C)n[nH]3)C2)c(C)s1` (stereo unspecified): the cytotoxicity at 10 µM was -5.72%.

For `Cc1ncc2c(n1)CN(CC(=O)Nc1cc(C)on1)CC2`, the cytotoxicity at 10 µM is -12.4%.

As to `O=C(NCc1csc(Br)c1)N1CCC(O)CC1`, the cytotoxicity at 10 µM is -11.8%.

For `CN1CC(C(=O)NCc2ccnc(-n3cccn3)c2)CC1=O` (stereo unspecified), the cytotoxicity at 10 µM is -0.867%.

Regarding `O=C(Cc1cn2ccsc2n1)N1CCCC(n2cccn2)C1` (stereo unspecified), the cytotoxicity at 10 µM is -13.6%.

With `CC(C)C(C)(C#N)NC(=O)CN1CCC(c2ccnn2CCO)CC1` (stereo unspecified), the cytotoxicity at 10 µM was -4.95%.

In the case of `CCOc1ccnc(N2CCN(C(=O)c3cc[nH]n3)CC2)n1`, the cytotoxicity at 10 µM is 8.82%.

`Cc1cc(CN2CCN(CC(O)c3ccc4c(c3)OCO4)CC2)no1` (stereo unspecified): the cytotoxicity at 10 µM is -7.82%.

On to `Cc1nc(C)n(CC2CN(CCOCC(F)(F)F)CCO2)n1` (stereo unspecified), for which the cytotoxicity at 10 µM is -1.95%.

With `Cc1cc(NC(=O)NCc2cccnc2OC(C)C)n(C)n1`, the cytotoxicity at 10 µM was found to be 3.2%.

Take `Cc1ncsc1CN1Cc2cnn(C)c2C(COCC2CC2)C1` (stereo unspecified): the cytotoxicity at 10 µM is 3.04%.

For the molecule `O=C(NCc1cncc2c1CCN(CC1CCOC1)C2)c1ccno1` (stereo unspecified), the cytotoxicity at 10 µM was 13%.

As to `Cc1cccc(CN2CC[C@H]3[C@H]2CCN3C(=O)c2cnn(C)c2)n1`, the cytotoxicity at 10 µM came out at 14.4%.

Consider `c1cncc(CO[C@H]2CO[C@@]3(CCN(Cc4ccoc4)C3)C2)c1`, for which the cytotoxicity at 10 µM was -3.24%.

In the case of `O=C1COC2(CCN(Cc3ccoc3)CC2)CN1`, the cytotoxicity at 10 µM was -11.3%.

For the molecule `CN1CCCCC12CCN(c1nncs1)CC2`, the cytotoxicity at 10 µM was 6.89%.

As for `CNC(=O)CN1CCCC12CCN(C(=O)c1ccsc1)CC2`, the cytotoxicity at 10 µM turned out to be 4.87%.

Regarding `O=C(N[C@@H]1CN(Cc2cccs2)[C@@H]2COC[C@@H]21)C1CCC1`, the cytotoxicity at 10 µM is 9.34%.

For `Cc1cc(CN2CC[C@H]3OCC[C@@]3(C(=O)NCc3ccco3)C2)no1`, the cytotoxicity at 10 µM was found to be 6.73%.
